Data published in ChEMBL document CHEMBL4219101, “Discovery of 18β-glycyrrhetinic acid conjugated aminobenzothiazole derivatives as Hsp90-Cdc37 interaction disruptors that inhibit cell migration and reverse drug resistance” (Bioorg Med Chem, 2018).
The source made the active and inactive calls. The rule behind the calls is not given here.

Tests used:
A549 [1] = experiment: Inhibition of Hsp90/Cdc37 interaction in human A549 cells assessed as downregulation of Cdc37 in immunoprecipitated HSP90 complex at 10 uM after 24 hrs by Western blot analysis; type: cell-based
How it was run: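 A549 cells exposed to 5 and 10 µM for 24 h, geldanamycin 10 µM as comparator. Lysis in 20 mM Tris-HCl pH 7.4, 25 mM NaCl, 2 mM DTT, 20 mM Na2MoO4, 0.1% NP-40 and protease inhibitors. 500 µg protein immunoprecipitated overnight at 4 °C with anti-Hsp90 antibody, captured on protein G agarose, washed five times and boiled. Cdc37 and Hsp90 detected by Western blot, with input also blotted.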

HepG2 = experiment: Antiproliferative activity against human HepG2 cells after 48 hrs by MTT assay; type: functional, cell-based; settings: HepG2, 48 h
How it was run: (§1)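 Cells in log phase seeded at about 1.0 × 10^5 cells/mL in 96-well plates, left 12 h at 37 °C, 5% CO2. Compounds dissolved in DMSO, added at 2.5, 5, 10, 20 and 50 µM, 48 h exposure. Absorbance read at 570/630 nm dual wavelength. Survival expressed relative to negative control. IC50 by Bliss method (n = 5), tests done in triplicate.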

[2] = Inhibition of His-tagged full-length Hsp90 (unknown origin)/GST-tagged Cdc37M (unknown origin) interaction after 1 hr by HTRF assay; design: species or system Homo sapiens
How it was run: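 TR-FRET in PBS containing 400 mM KF, pH 7.3. His-tagged full-length Hsp90 and GST-Cdc37M, each 250 nM final, incubated with compound for 1 h at 37 °C. Anti-GST-Cryptate and anti-6His-XL665 then added for a further 0.5 h at 37 °C. Excitation 320 nm, emission 665/620 nm, reported as ratio ×10,000. Negative and blank controls run in each assay.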

MCF7 = experiment: Antiproliferative activity against human MCF7 cells after 48 hrs by MTT assay; type: functional, cell-based; settings: MCF7, 48 h; how it was run: as §1
A549 [3] = experiment: Antiproliferative activity against human A549 cells after 48 hrs by MTT assay; type: functional, cell-based; settings: A549, 48 h; how it was run: as §1
HCT-116 = experiment: Antiproliferative activity against human HCT116 cells after 48 hrs by MTT assay; type: functional, cell-based; settings: HCT-116, 48 h; how it was run: as §1
[4] = Antiproliferative activity against human NCI-460 cells after 48 hrs by MTT assay; type: functional, cell-based; settings: NCI-460, 48 h; how it was run: as §1
Homo sapiens = species on record: Homo sapiens; experiment: Inhibition of HSP90/Cdc37 interaction assessed as reversal of drug resistance by measuring ratio of IC50 for human doxorubicin-resistant NCI-H460 cells to IC50 for human NCI-H460 cells
How it was run: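 Resistance factor is the ratio of IC50 in NCI-H460/DOX cells to IC50 in parental NCI-H460 cells. […] Values are mean ± SD of five separate experiments. Doxorubicin serves as the positive control.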

[5] = Inhibition of HSP90/Cdc37 interaction in human doxorubicin-resistant NCI-H460 cells assessed as reduction in cell proliferation after 48 hrs by MTT assay; settings: NCI-H460, 48 h; how it was run: as §1

IC50 (HepG2) [µM] | IC50 [2] [µM] | IC50 (MCF7) [µM] | IC50 (A549 [3]) [µM] | IC50 (HCT-116) [µM] | Ratio IC50 (Homo sapiens) | Compound | inhibition (A549 [1]) | IC50 [4] [µM] | IC50 [5] [µM]
 |  |  |  |  |  | COC1=C2C[C@@H](C)C[C@H](OC)[C@H](O)[C@@H](C)/C=C(\C)[C@H](OC(N)=O)[C@@H](OC)/C=C\C=C(/C)C(=O)NC(=CC1=O)C2=O | inactive |  | 
94.5 | 78.4 | 74.8 | 84.2 | 91.2 |  | CC1(C)[C@@H](O)CC[C@]2(C)[C@H]3C(=O)C=C4[C@@H]5C[C@@](C)(C(=O)O)CC[C@]5(C)CC[C@@]4(C)[C@]3(C)CC[C@@H]12 [ENOXOLONE] |  |  | 
 |  |  |  |  | 7.33 | COc1cccc2c1C(=O)c1c(O)c3c(c(O)c1C2=O)C[C@@](O)(C(=O)CO)C[C@@H]3O[C@H]1C[C@H](N)[C@H](O)[C@H](C)O1 [DOXORUBICIN] |  | 5.18 | 38
39.5 | 41.3 | 33.8 | 33.4 | 37.4 |  | CC1(C)[C@@H](O)CC[C@]2(C)[C@H]3C(=O)C=C4[C@@H]5C[C@@](C)(C(=O)Nc6nc7ccc(Br)cc7s6)CC[C@]5(C)CC[C@@]4(C)[C@]3(C)CC[C@@H]12 |  |  | 
85.6 | 90.1 | 81.2 | 75.5 | > 100 |  | COc1ccc2nc(NC(=O)[C@@]3(C)CC[C@]4(C)CC[C@]5(C)C(=CC(=O)[C@@H]6[C@@]7(C)CC[C@H](OC(C)=O)C(C)(C)[C@@H]7CC[C@]65C)[C@@H]4C3)sc2c1 |  |  | 
45.6 | 45.7 | 41.2 | 36.5 | 42.5 |  | CC1(C)[C@@H](O)CC[C@]2(C)[C@H]3C(=O)C=C4[C@@H]5C[C@@](C)(C(=O)Nc6nc7c(F)cccc7s6)CC[C@]5(C)CC[C@@]4(C)[C@]3(C)CC[C@@H]12 |  |  | 
> 100 | > 100 | > 100 | > 100 | > 100 |  | CC(=O)O[C@H]1CC[C@]2(C)[C@H]3C(=O)C=C4[C@@H]5C[C@@](C)(C(=O)Nc6nc7c(C)cccc7s6)CC[C@]5(C)CC[C@@]4(C)[C@]3(C)CC[C@H]2C1(C)C |  |  | 
> 100 | > 100 | > 100 | > 100 | > 100 |  | CC(=O)O[C@H]1CC[C@]2(C)[C@H]3C(=O)C=C4[C@@H]5C[C@@](C)(C(=O)Nc6nc7c(Cl)cccc7s6)CC[C@]5(C)CC[C@@]4(C)[C@]3(C)CC[C@H]2C1(C)C |  |  | 
17 | 1.67 | 15 | 13.6 | 15.4 | 1.29 | CCOC(=O)[C@@]1(C)CC[C@]2(C)CC[C@]3(C)C(=CC(=O)[C@@H]4[C@@]5(C)CC[C@H](OC(=O)CCC(=O)Nc6nc7c(Cl)cccc7s6)C(C)(C)[C@@H]5CC[C@]43C)[C@@H]2C1 |  | 14 | 18.1
27.6 | 83.2 | 23.2 | 22.4 | 18.7 |  | Cc1ccc2nc(NC(=O)[C@@]3(C)CC[C@]4(C)CC[C@]5(C)C(=CC(=O)[C@@H]6[C@@]7(C)CC[C@H](O)C(C)(C)[C@@H]7CC[C@]65C)[C@@H]4C3)sc2c1 |  |  | 
88 | 89.5 | 71.4 | 75.4 | 80.7 |  | CC1(C)[C@@H](O)CC[C@]2(C)[C@H]3C(=O)C=C4[C@@H]5C[C@@](C)(C(=O)Nc6nc7ccccc7s6)CC[C@]5(C)CC[C@@]4(C)[C@]3(C)CC[C@@H]12 |  |  | 
12.4 | 0.83 | 8.66 | 6.09 | 11 | 1.13 | CCOC(=O)[C@@]1(C)CC[C@]2(C)CC[C@]3(C)C(=CC(=O)[C@@H]4[C@@]5(C)CC[C@H](OC(=O)CCC(=O)Nc6nc7ccc(Cl)cc7s6)C(C)(C)[C@@H]5CC[C@]43C)[C@@H]2C1 |  | 10.6 | 12
65.6 | 54.3 | 71.2 | 85.5 | > 100 |  | CC(=O)O[C@H]1CC[C@]2(C)[C@H]3C(=O)C=C4[C@@H]5C[C@@](C)(C(=O)Nc6nc7ccc(F)cc7s6)CC[C@]5(C)CC[C@@]4(C)[C@]3(C)CC[C@H]2C1(C)C |  |  | 
> 100 | > 100 | > 100 | > 100 | > 100 |  | CC(=O)O[C@H]1CC[C@]2(C)[C@H]3C(=O)C=C4[C@@H]5C[C@@](C)(C(=O)Nc6nc7ccccc7s6)CC[C@]5(C)CC[C@@]4(C)[C@]3(C)CC[C@H]2C1(C)C |  |  | 
69.6 | 65.6 | 71.2 | 75.4 | > 100 |  | CC1(C)[C@@H](O)CC[C@]2(C)[C@H]3C(=O)C=C4[C@@H]5C[C@@](C)(C(=O)Nc6nc7c(Cl)cccc7s6)CC[C@]5(C)CC[C@@]4(C)[C@]3(C)CC[C@@H]12 |  |  | 
12.5 | 1.05 | 10.9 | 9.07 | 10.1 | 1.23 | CCOC(=O)[C@@]1(C)CC[C@]2(C)CC[C@]3(C)C(=CC(=O)[C@@H]4[C@@]5(C)CC[C@H](OC(=O)CCC(=O)Nc6nc7c(F)cccc7s6)C(C)(C)[C@@H]5CC[C@]43C)[C@@H]2C1 |  | 12.5 | 15.4
21.9 | 10.4 | 20.1 | 16.4 | 23.1 |  | CCOC(=O)[C@@]1(C)CC[C@]2(C)CC[C@]3(C)C(=CC(=O)[C@@H]4[C@@]5(C)CC[C@H](OC(=O)CCC(=O)Nc6nc7c(OC)cccc7s6)C(C)(C)[C@@H]5CC[C@]43C)[C@@H]2C1 |  |  | 
29.9 | 15.3 | 24.4 | 20.7 | 26.8 |  | CCOC(=O)[C@@]1(C)CC[C@]2(C)CC[C@]3(C)C(=CC(=O)[C@@H]4[C@@]5(C)CC[C@H](OC(=O)CCC(=O)Nc6nc7c(Br)cccc7s6)C(C)(C)[C@@H]5CC[C@]43C)[C@@H]2C1 |  |  | 
> 100 | > 100 | > 100 | > 100 | > 100 |  | CC(=O)O[C@H]1CC[C@]2(C)[C@H]3C(=O)C=C4[C@@H]5C[C@@](C)(C(=O)Nc6nc7c(Br)cccc7s6)CC[C@]5(C)CC[C@@]4(C)[C@]3(C)CC[C@H]2C1(C)C |  |  | 
36.4 | 32.3 | 31.1 | 32.2 | 31.5 |  | CC1(C)[C@@H](O)CC[C@]2(C)[C@H]3C(=O)C=C4[C@@H]5C[C@@](C)(C(=O)Nc6nc7ccc(F)cc7s6)CC[C@]5(C)CC[C@@]4(C)[C@]3(C)CC[C@@H]12 |  |  | 
19 | 5.07 | 16.1 | 14.2 | 15.9 |  | CCOC(=O)[C@@]1(C)CC[C@]2(C)CC[C@]3(C)C(=CC(=O)[C@@H]4[C@@]5(C)CC[C@H](OC(=O)CCC(=O)Nc6nc7ccc(Br)cc7s6)C(C)(C)[C@@H]5CC[C@]43C)[C@@H]2C1 |  |  | 
20.4 | 8.24 | 18.5 | 15.5 | 21.3 |  | CCOC(=O)[C@@]1(C)CC[C@]2(C)CC[C@]3(C)C(=CC(=O)[C@@H]4[C@@]5(C)CC[C@H](OC(=O)CCC(=O)Nc6nc7ccc(OC)cc7s6)C(C)(C)[C@@H]5CC[C@]43C)[C@@H]2C1 |  |  | 
25.8 | 9.09 | 20.5 | 18.8 | 22.3 | 1.17 | CCOC(=O)[C@@]1(C)CC[C@]2(C)CC[C@]3(C)C(=CC(=O)[C@@H]4[C@@]5(C)CC[C@H](OC(=O)CCC(=O)Nc6nc7ccccc7s6)C(C)(C)[C@@H]5CC[C@]43C)[C@@H]2C1 |  | 16.4 | 19.2

Compound | IC50 (HepG2) [µM] | IC50 [2] [µM] | IC50 (MCF7) [µM] | IC50 (A549 [3]) [µM] | IC50 (HCT-116) [µM] | Ratio IC50 (Homo sapiens) | inhibition (A549 [1]) | IC50 [4] [µM] | IC50 [5] [µM]
CC1=C(O)C(=O)C=C2C1=CC=C1[C@@]2(C)CC[C@@]2(C)[C@@H]3C[C@](C)(C(=O)O)CC[C@]3(C)CC[C@]12C [CELASTROL] | 6.17 | 6.22 | 6.84 | 6.59 | 5.26 |  |  |  | 
